The full list was thinned out, with hits kept by preference.
RORa inhibitor = inhibitors of orphan receptor RORA, primary screen, cell-based, luminescence | CHO-K1 Gal4-RORA LBD luciferase reporter | inhibition, % at 10 µM | 65,000 compounds, 0.43% hits;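 active means inhibition above the mean of all tested compounds plus 3 SD, cut at about 52% in these data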;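 further: 0% = RORA-transfected cells with DMSO and 100% = mock-transfected cells lacking RORA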
Target sequence (P35398 whole entry, looked up, the tested form may be a part): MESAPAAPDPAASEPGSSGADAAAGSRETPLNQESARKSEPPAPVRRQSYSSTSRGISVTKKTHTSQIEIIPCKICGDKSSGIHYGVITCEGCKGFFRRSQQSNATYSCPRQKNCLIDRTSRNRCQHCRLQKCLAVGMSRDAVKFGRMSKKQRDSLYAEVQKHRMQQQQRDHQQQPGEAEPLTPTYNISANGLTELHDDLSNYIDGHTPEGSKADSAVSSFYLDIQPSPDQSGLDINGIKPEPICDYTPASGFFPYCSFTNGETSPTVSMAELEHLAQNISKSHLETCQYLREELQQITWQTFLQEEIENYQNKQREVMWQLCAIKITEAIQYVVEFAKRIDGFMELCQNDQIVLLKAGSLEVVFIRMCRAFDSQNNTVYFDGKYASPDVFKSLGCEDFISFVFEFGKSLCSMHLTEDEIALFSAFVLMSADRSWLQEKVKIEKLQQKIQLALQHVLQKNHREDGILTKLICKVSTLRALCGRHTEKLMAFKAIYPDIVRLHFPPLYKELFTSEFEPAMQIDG
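Test system: CHO-K1 cells with Gal4-hRORA LBD fusion and pG5-luc reporter / Compound: single concentration per compound, 10 µM final / Schedule: 20 h compound treatment, 37 °C / Signal: luminescence from basal luciferase reporter expression / Read-out: % inhibition / Control set: mock-transfected cells as 100%, +RORA DMSO cells as 0% / Replicates: tested once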
* hit, by the source's call.

SMILES | RORa inhibitor
Cc1ccc(-c2csc(NC(=O)c3ccno3)n2)cc1 | -60.3
CCOC(=O)N1CCN(C(=O)c2cc(-c3ccc(OCC)cc3)nc3ccccc23)CC1 | -135.7
COc1cc(-c2nnc(SCC(=O)N(Cc3ccccc3)C(C)(C)C)o2)cc(OC)c1OC | -14.1
CC(C)(C)c1ccc(-c2nnc(SCC(=O)O)n2N)cc1 | -7.6
CS(=O)(=O)c1ccc2nc(NC(=O)c3ccco3)sc2c1 | -65.5
CSCC[C@H](NC(=O)OC(C)(C)C)C(=O)N1CCC(C(=O)N[C@H](C(=O)O)C(C)C)CC1 | 18.0
CCOC(=O)c1ccc(Oc2cc(C)nc(SC)n2)cc1 | -56.6
Cn1c(SCc2ccccc2Cl)nnc1-c1cnccn1 | -51.5
COCCOC(=O)c1[nH]c2c(c1C)C(=O)C(C(=O)OC)C(C)C2 (centres undefined) | -55.9
CCCN1C=CC(=C2C(=O)c3ccccc3C2=O)C=C1 | 91.2*
Cc1noc(C)c1COC(=O)CCc1nc2ccccc2c(=O)[nH]1 | 4.2
Clc1ccc(-n2ncc3c(N4CCCCCC4)ncnc32)cc1 | 68.3*
CCOC(=O)c1c(N)sc2c1CCC1C(=O)N(C3CCCCC3)C(=O)C21 (centres undefined) | 3.7
Clc1ncn(C23CC4CC(CC(C4)C2)C3)n1 | 9.0
COc1cccc(-c2nc(-c3ccccc3)no2)c1 | -14.0
CCOc1ccccc1/C=c1\sc2ncnn2c1=O | -0.9
Cc1ccccc1NC(=O)N1CCCC(c2nc(-c3ccc(C(C)C)cc3)no2)C1 (centres undefined) | 53.6*
CCn1c(=O)cc(NC2=NCC(C)CN2c2cccc(Cl)c2)n(C)c1=O (centres undefined) | 0.5
CCOC(=O)c1c(C)[nH]c(C)c1C(=O)CSc1nnc(-c2ccncc2)n1C | 4.6
COc1ccc(NS(=O)(=O)c2cc(C(=O)O)ccc2C)cc1 | -3.7
COc1ccccc1C(=O)Nc1ccccn1 | -44.7
CCOC(=O)c1cccc(NC(=O)C(NS(=O)(=O)c2ccc3c(c2)CCN3C(C)=O)C(C)C)c1 (centres undefined) | 20.7
O=C(NCc1ccc2c(c1)OCO2)C1CC(=O)N(c2ccc(O)cc2)C1 (centres undefined) | 6.4
CCOC(=O)c1cnc(=O)[nH]c1C | 2.7
Cc1nc(SCC(=O)Nc2c(C)n(C)n(-c3ccccc3)c2=O)n[nH]1 | 4.7
SMILES | RORa inhibitor
COc1ccc(Cl)cc1NC(=O)c1cnc2n(c1=O)CCS2 | -8.4
O=C(c1ccc(S(=O)(=O)N2CCOCC2)cc1)N1CCN=C1SCc1cccnc1 | 8.5
CC1CCCC(C)N1C(=O)c1cc(-c2cccs2)on1 (centres undefined) | -61.2
Cc1csc(NC(=O)CSc2nnc(-c3ccoc3C)o2)n1 | -60.6
COc1ccc(CNC(=O)CCCCCn2c(SCC#N)nc3cc4c(cc3c2=O)OCO4)cc1 | -15.5
COc1ccc(N/C=C2\CCOC2=O)cc1 | 29.5
Cc1cccc(-n2ncc3c(N(C)C4CCCCC4)ncnc32)c1 | 73.1*
CCOC(=O)N1CCN(C(=O)C(c2ccccc2)c2ccccc2)CC1 | 0.6
Cc1ccccc1C(=O)Nc1ccc(Br)cn1 | -67.1
O=C(NCC1CCCO1)c1ccc2nc(N3CCCCC3)sc2c1 (centres undefined) | -59.4
Cc1cc(C)n(-c2ccc3cccc(NS(C)(=O)=O)c3n2)n1 | 67.2*
Cc1ccc2nc(C(F)(F)F)c(C#N)c(N)c2c1 | 57.2*
COc1ccc(-n2c(SCC#N)nnc2-c2ccc(NS(=O)(=O)c3ccc(C)cc3)cc2)cc1 | -6.9
Cc1cc(C(=O)OCC(=O)N2C(C)CCCC2C)c(C)o1 (centres undefined) | 3.2
CC(C)(C)NC(=O)CSc1n[nH]c(=O)n1-c1ccccc1 | -4.4
O=C(O)c1ccc(COc2ccc(CO)cc2Cl)cc1 | -4.9
Cc1ccc2c(CSc3nnc(C4CC4)n3N)cc(=O)oc2c1C | 2.7
CCN(Cc1ccccc1)C(=O)CCCOc1ccccc1 | -58.0
O=C(CSc1nnc(-c2cccnc2)o1)OC1CCCCC1 | -1.7
O=C(CSc1nnnn1C1CC2CCC1C2)Nc1ccnc2ccccc12 (centres undefined) | 84.6*
COc1ccc(CCn2c(=N)c(C#N)cc3c(=O)n4ccccc4nc32)cc1 | 10.2
O=C(O)c1cccc(COc2ccc(CO)cc2Cl)c1 | 93.8*
C/C(=C\C(=O)c1ccc(C)o1)Nc1ccc(C(=O)O)cc1C | -4.1
O=C(Cn1c(=O)sc2ccccc21)NCc1ccco1 | 5.9
Cc1cc(-n2nc(C)cc2C)nc(NS(=O)(=O)c2ccccc2)n1 | -6.2
SMILES | RORa inhibitor
COc1ccc(CNc2cc(C)nc3ncnn23)c(OC)c1 | 67.0*
CCCc1ccc(OCc2ccc(C(=O)N3CCN(c4ccccn4)CC3)o2)c(OC)c1 | -49.7
Cc1cccc(-n2ncc3c(N4CCOCC4)ncnc32)c1 | 67.3*
OCCNc1nc(OCC(F)(F)F)nc(N2CCN(C34CC5CC(CC(C5)C3)C4)CC2)n1 | 21.3
CN(C)c1ccc(C2=NOC(CN3C(=O)c4ccccc4S3(=O)=O)C2)cc1 (centres undefined) | -60.1
Cc1cccc(-n2ncc3c(N(CCO)CCO)ncnc32)c1 | -67.6
N#Cc1c(NC(=O)CSc2nc(N)cc(=O)[nH]2)sc2c1CCCCCC2 | 52.2*
CSc1cccc(NS(=O)(=O)c2cccc3nsnc23)c1 | -15.5
